Data from ChEMBL document CHEMBL4354861, “Re-Evaluating the Mechanism of Action of α,β-Unsaturated Carbonyl DUB Inhibitors b-AP15 and VLX1570: A Paradigmatic Example of Unspecific Protein Cross-linking with Michael Acceptor Motif-Containing Drugs” (J Med Chem, 2020).
Calls of active or inactive are those of the source. The calls are words filed in the database; no cut-off is given here.

How the values were obtained:
Anamorsin (Homo sapiens) [1] = biological target: Anamorsin (Homo sapiens) (UniProt Q6FI81); assay: Inhibition of CIAPIN1 in human KMS11 cells assessed as […] depletion of stable CIAPIN1 levels at 1 to 10 uM incubated for 6 hrs by immunoblot analysis; format: cell-based
Sequence of Anamorsin (Homo sapiens) (Q6FI81 whole entry): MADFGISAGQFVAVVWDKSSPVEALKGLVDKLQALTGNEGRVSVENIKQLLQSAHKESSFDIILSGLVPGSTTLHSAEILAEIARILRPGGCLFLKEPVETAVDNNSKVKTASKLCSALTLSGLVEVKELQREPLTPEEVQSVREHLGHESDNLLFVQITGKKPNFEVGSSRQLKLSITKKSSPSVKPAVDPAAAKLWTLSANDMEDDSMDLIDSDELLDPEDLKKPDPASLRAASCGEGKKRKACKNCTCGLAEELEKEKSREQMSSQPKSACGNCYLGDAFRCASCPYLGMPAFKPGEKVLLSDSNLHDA

SiHa = assay: Cytotoxicity in human SiHa cells assessed as reduction in cell viability incubated for 72 hrs Cell-titer Glo reagent based assay; format: functional
In short: (§1)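 Tumor lines grown at 37 °C, 5% CO2 with 10% FBS (DMEM for HeLa and SiHa; RPMI for HCT116) and exposed to compound for 72 h. Viability read by CellTiter Glo luminescence; IC50 derived from n=6.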

HeLa [2] = assay: Inhibition of deubiquitinase in human HeLa cell extracts assessed as increase in high molecular weight protein complexes at 10 uM incubated for 2 hrs in presence of GSH by SDS-PAGE and Coomassie Blue staining based method; format: cell-free
[3] = biological target: Ubiquitin carboxyl-terminal hydrolase BAP1 (Homo sapiens) (UniProt Q92560); assay: Inhibition of His6-tagged recombinant human BAP1 assessed as reduction in cleavage of luminescent substrate Ub-AML at 100 uM
Sequence of Ubiquitin carboxyl-terminal hydrolase BAP1 (Homo sapiens) (Q92560 whole entry): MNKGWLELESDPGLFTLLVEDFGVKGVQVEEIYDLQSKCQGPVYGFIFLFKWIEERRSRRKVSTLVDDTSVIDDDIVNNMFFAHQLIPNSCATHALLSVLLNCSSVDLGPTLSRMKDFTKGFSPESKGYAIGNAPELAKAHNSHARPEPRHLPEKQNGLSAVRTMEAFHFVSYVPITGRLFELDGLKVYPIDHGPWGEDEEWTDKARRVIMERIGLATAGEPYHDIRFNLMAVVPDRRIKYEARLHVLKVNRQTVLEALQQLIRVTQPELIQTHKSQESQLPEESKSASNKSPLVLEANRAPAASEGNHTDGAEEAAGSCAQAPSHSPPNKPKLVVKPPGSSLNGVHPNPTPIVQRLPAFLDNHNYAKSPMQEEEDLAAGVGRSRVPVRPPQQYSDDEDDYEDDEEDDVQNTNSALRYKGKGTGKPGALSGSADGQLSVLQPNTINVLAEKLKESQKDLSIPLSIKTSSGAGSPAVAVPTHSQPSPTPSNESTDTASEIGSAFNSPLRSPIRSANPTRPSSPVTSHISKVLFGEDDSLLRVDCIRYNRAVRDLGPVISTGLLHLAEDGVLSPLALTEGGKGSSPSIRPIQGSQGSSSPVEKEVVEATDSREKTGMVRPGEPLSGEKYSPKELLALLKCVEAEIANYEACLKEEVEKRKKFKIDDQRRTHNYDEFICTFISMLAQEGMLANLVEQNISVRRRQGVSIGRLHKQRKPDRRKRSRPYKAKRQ
In short: (§2)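 Purified recombinant DUBs assayed with Ub-AML as luminescent substrate, using the Glo reagent protocol and read on a microplate luminometer.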

[4] = biological target: Ubiquitin carboxyl-terminal hydrolase 7 (Homo sapiens) (UniProt Q93009); assay: Inhibition of N-terminal His6-tagged full length recombinant human USP7 assessed as reduction in cleavage of luminescent substrate Ub-AML at 100 uM; in short: as §2
[5] = biological target: Ubiquitin thioesterase OTUB1 (Homo sapiens) (UniProt Q96FW1); assay: Inhibition of recombinant human His6-Otubain-1 assessed as reduction in cleavage of luminescent substrate Ub-AML at 100 uM; in short: as §2
Sequence of Ubiquitin thioesterase OTUB1 (Homo sapiens) (Q96FW1 whole entry): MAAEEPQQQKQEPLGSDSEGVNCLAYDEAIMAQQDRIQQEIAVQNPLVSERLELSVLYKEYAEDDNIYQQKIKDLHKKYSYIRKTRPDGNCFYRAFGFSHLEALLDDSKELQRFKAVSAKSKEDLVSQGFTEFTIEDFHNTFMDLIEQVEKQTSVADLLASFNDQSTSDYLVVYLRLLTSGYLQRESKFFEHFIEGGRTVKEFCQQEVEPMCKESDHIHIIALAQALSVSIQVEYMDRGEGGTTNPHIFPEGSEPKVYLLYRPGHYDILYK

[6] = biological target: Ubiquitin carboxyl-terminal hydrolase isozyme L1 (Homo sapiens) (UniProt P09936); assay: Inhibition of human recombinant UCHL1 assessed as reduction in cleavage of luminescent substrate Ub-AML at 100 uM; in short: as §2
Sequence of Ubiquitin carboxyl-terminal hydrolase isozyme L1 (Homo sapiens) (P09936 whole entry, looked up): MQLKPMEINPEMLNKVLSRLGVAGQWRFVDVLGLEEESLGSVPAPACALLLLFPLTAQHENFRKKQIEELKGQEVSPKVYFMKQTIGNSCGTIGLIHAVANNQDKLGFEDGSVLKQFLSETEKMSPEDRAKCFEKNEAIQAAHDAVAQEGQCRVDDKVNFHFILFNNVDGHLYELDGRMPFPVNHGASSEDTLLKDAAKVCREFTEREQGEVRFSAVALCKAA

HeLa [7] = assay: Inhibition of deubiquitinase in human HeLa cell extracts assessed as decrease in global DUB activity at 10 uM using luminescent substrate Ub-AML; format: cell-free
In short: (§3)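 HeLa crude extracts used as the DUB source, prepared as for the ABP assays. Global DUB activity read by luminescence with Ub-AML substrate, using the Glo reagent protocol.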

HeLa [8] = assay: Inhibition of deubiquitinase in human HeLa cell extracts assessed as inhibition of HA-Ub-C2Br probe labeling at 1 to 100 uM incubated for 30 mins by immunoblot analysis; format: cell-free
[9] = biological target: T1, Ubiquitin carboxyl-terminal hydrolase isozyme L5 (Homo sapiens) (UniProt Q9Y5K5); assay: Inhibition of UCH-37 in human HeLa crude cell extracts assessed as induction of formation of high molecular weight complexes with […] at 10 uM incubated for 2 hrs in presence of dithiothreitol by immunoblot analysis; format: cell-free
T1 sequence (whole entry): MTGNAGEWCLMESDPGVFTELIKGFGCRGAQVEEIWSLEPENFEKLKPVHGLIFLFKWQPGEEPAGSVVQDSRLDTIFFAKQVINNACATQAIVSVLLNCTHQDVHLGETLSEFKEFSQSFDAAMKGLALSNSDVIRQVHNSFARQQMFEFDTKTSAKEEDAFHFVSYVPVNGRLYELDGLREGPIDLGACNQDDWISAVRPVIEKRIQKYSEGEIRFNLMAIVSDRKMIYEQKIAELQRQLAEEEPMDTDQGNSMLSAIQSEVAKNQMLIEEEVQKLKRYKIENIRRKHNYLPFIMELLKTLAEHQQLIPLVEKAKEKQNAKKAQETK

[10] = biological target: Tumor necrosis factor alpha-induced protein 3 (Homo sapiens) (UniProt P21580); assay: Inhibition of A20 catalytic domain (unknown origin) assessed as reduction in cleavage of luminescent substrate Ub-AML at 100 uM; in short: as §2
Sequence of Tumor necrosis factor alpha-induced protein 3 (Homo sapiens) (P21580 whole entry, the tested form may be a part): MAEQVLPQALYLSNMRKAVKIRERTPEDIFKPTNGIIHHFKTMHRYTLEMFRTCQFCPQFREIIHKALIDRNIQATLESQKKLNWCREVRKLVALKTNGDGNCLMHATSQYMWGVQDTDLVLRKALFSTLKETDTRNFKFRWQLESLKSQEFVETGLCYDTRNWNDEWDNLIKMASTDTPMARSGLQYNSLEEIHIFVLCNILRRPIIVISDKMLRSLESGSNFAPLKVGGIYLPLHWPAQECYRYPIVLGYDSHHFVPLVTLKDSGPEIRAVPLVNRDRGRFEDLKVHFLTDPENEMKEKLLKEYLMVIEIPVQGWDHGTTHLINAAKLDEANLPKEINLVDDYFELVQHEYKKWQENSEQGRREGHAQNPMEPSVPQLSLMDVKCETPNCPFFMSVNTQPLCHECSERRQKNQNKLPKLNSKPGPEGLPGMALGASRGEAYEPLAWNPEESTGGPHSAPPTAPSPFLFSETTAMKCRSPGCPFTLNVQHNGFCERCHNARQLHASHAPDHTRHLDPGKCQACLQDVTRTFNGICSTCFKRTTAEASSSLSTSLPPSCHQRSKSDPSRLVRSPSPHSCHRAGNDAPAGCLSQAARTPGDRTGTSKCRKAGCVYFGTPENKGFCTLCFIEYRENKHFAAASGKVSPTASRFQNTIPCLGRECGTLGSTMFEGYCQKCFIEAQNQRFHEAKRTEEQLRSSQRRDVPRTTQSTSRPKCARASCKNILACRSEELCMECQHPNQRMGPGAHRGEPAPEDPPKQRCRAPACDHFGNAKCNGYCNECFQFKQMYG

[11] = biological target: Ubiquitin carboxyl-terminal hydrolase 5 (Homo sapiens) (UniProt P45974); assay: Inhibition of human recombinant isopeptidase T assessed as reduction in cleavage of luminescent substrate Ub-AML at 100 uM; in short: as §2
Sequence of Ubiquitin carboxyl-terminal hydrolase 5 (Homo sapiens) (P45974 whole entry): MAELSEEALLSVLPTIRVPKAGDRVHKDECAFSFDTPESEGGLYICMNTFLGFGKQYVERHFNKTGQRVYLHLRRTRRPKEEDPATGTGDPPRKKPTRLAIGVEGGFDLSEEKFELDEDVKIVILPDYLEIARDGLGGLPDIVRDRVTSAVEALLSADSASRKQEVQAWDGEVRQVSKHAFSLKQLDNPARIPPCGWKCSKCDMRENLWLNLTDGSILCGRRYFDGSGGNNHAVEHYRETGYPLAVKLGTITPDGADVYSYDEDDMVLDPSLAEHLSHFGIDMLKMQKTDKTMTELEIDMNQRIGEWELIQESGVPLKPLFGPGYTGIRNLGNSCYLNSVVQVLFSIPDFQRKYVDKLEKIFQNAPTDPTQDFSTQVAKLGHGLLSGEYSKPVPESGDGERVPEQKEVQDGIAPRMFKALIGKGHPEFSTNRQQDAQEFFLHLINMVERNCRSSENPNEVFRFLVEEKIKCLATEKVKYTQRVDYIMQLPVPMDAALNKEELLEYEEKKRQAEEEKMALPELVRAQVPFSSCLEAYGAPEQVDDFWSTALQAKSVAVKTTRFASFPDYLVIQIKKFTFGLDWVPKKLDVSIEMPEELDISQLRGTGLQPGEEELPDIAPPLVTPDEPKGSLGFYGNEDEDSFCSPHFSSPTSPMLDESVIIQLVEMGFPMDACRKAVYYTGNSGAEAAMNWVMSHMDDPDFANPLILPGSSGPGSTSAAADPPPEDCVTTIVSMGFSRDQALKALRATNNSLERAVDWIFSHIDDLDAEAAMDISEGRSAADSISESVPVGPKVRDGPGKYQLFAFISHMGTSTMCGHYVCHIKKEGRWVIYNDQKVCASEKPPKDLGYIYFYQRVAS

[12] = biological target: Ubiquitin carboxyl-terminal hydrolase isozyme L3 (Homo sapiens) (UniProt P15374); assay: Inhibition of human recombinant UCHL3 assessed as reduction in cleavage of luminescent substrate Ub-AML at 100 uM; in short: as §2
Sequence of Ubiquitin carboxyl-terminal hydrolase isozyme L3 (Homo sapiens) (P15374 whole entry): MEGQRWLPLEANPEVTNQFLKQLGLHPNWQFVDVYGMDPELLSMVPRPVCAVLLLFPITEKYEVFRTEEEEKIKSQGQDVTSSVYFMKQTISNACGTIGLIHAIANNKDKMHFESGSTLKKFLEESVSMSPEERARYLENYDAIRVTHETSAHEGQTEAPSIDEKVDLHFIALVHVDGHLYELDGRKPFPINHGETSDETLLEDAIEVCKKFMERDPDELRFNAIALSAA

[13] = biological target: Ubiquitin carboxyl-terminal hydrolase 14 (Homo sapiens) (UniProt P54578); assay: Inhibition of USP14 in human HeLa crude cell extracts assessed as induction of formation of high molecular weight complexes with USP14 at 10 uM incubated for 2 hrs by immunoblot analysis; format: cell-free
Sequence of Ubiquitin carboxyl-terminal hydrolase 14 (Homo sapiens) (P54578 whole entry): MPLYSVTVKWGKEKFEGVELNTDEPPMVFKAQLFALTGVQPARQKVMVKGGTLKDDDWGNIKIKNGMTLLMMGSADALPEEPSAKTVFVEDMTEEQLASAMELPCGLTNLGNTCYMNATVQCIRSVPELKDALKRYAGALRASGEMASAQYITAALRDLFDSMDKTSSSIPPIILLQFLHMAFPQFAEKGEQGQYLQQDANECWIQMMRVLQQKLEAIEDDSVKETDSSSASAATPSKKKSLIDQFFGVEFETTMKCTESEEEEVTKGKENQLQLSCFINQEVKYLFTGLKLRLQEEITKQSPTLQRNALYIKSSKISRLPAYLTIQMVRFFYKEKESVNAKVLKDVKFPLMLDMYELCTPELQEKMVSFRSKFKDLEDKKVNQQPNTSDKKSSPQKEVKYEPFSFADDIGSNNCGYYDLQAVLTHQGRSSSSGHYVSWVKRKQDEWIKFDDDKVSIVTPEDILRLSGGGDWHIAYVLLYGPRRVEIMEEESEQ

[14] = biological target: Ubiquitin carboxyl-terminal hydrolase 14 (Homo sapiens) (UniProt P54578); assay: Inhibition of USP14 in intact human HeLa cells assessed as induction of formation of high molecular weight complexes with USP14 at 10 uM in presence of glutathione incubated for 2 hrs by immunoblot analysis; format: cell-based
In short: (§4)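 Intact HeLa cells (DMEM, 10% FBS, about 80% confluent) treated 2 h with vehicle or 10 μM compound, with or without 10 mM DTT or 10 mM GSH. Cells washed in cold PBS and lysed in RIPA with protease and phosphatase inhibitors. High-MW species detected by SDS-PAGE immunoblot; shorter exposures served as loading control.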

HeLa [15] = assay: Inhibition of deubiquitinase in human HeLa cell extracts assessed as decrease in global DUB activity at 50 uM using luminescent substrate Ub-AML; format: cell-free; in short: as §3
HeLa [16] = assay: Inhibition of deubiquitinase in human HeLa cell extracts assessed as increase in high molecular weight protein complexes at 10 uM incubated for 2 hrs in presence of DTT by SDS-PAGE and Coomassie Blue staining based method; format: cell-free
[17] = biological target: Ubiquitin carboxyl-terminal hydrolase 2 (Homo sapiens) (UniProt O75604); assay: Inhibition of N-terminal His6-tagged […] recombinant human USP2 catalytic domain assessed as reduction in cleavage of luminescent substrate Ub-AML at 100 uM; in short: as §2
Sequence of Ubiquitin carboxyl-terminal hydrolase 2 (Homo sapiens) (O75604 whole entry, the tested form may be a part): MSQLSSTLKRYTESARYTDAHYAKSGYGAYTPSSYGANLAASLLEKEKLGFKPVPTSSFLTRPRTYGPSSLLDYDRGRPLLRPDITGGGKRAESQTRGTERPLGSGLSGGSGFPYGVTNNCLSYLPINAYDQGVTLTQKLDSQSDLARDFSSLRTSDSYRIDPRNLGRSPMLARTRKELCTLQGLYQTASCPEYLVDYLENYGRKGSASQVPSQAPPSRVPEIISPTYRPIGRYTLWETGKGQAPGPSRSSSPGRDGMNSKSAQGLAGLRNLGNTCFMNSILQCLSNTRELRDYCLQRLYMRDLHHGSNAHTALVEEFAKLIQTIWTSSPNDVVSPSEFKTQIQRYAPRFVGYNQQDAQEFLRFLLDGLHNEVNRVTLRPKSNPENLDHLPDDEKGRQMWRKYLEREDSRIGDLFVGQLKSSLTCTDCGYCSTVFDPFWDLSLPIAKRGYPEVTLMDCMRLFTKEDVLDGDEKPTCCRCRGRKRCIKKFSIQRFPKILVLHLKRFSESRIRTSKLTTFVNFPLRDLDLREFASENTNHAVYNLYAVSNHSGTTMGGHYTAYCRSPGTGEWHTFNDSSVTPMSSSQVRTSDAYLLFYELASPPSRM

KMS-11 = assay: Cytotoxicity in human KMS11 cells assessed as reduction in cell viability at 1 to 10 uM incubated for 16 hrs in presence of GSH by Alamar blue assay; format: functional, cell-based
In short: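 KMS11 seeded at 80,000/well, treated with 1 or 10 µM compound with or without 1 mM GSH for 16 h, 6 biological replicates. Alamar blue fluorescence read at 560/590 nm, normalised to DMSO control.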

HCT-116 = assay: Cytotoxicity in human HCT116 cells assessed as reduction in cell viability incubated for 72 hrs Cell-titer Glo reagent based assay; format: functional; in short: as §1
Homo sapiens = species on record: Homo sapiens; assay: Inhibition of purified 19S proteasome (unknown origin) assessed as reduction in cleavage of luminescent substrate Ub-AML at 100 uM
Anamorsin (Homo sapiens) [18] = biological target: Anamorsin (Homo sapiens) (UniProt Q6FI81); assay: Inhibition of CIAPIN1 in human KMS11 cells assessed as induction of high molecular weight complex formation at 1 to 10 uM incubated for 6 hrs by immunoblot analysis; format: cell-based
HeLa [19] = assay: Inhibition of deubiquitinase in human HeLa cell extracts assessed as induction of accumulation of high molecular weight ubiquitylated proteins at 10 uM incubated for 2 hrs by immunoblot analysis; format: cell-free
[20] = biological target: T1, Ubiquitin carboxyl-terminal hydrolase isozyme L5 (Homo sapiens); assay: Inhibition of UCH-37 in intact human HeLa cells assessed as induction of formation of high molecular weight complexes with USP14 at 10 uM incubated for 2 hrs in presence of glutathione by immunoblot analysis; format: cell-based; in short: as §4

`C=CC(=O)N1C/C(=C\c2ccc([N+](=O)[O-])cc2)C(=O)/C(=C/c2ccc([N+](=O)[O-])cc2)C1` was tested, and the inhibition (Anamorsin (Homo sapiens) [1]) was “Active”, the Activity (SiHa) was “Active” and the inhibition (HeLa [2]) was “inactive”. For the same compound, the inhibition [3] was “Active”, the inhibition [4] was “Active” and the inhibition [5] was “Active”. For the same compound, the inhibition [6] was “Active”, the inhibition (HeLa [7]) was “Active” and the inhibition (HeLa [8]) was “Active”. The inhibition [9] was “inactive”, the inhibition [10] was “Active” and the inhibition [11] was “Active”. The inhibition [12] was “Active”, the inhibition [13] was “Active” and the inhibition [14] was “inactive”. The inhibition (HeLa [15]) was “Active”, the inhibition (HeLa [16]) was “inactive” and the inhibition [17] was “Active”. The Activity (KMS-11) was “inactive”, the Activity (HCT-116) was “Active” and the inhibition (Homo sapiens) was “Active”. For the same compound, the inhibition (Anamorsin (Homo sapiens) [18]) was “Active”, the inhibition (HeLa [19]) was “Active” and the inhibition [20] was “inactive”.
